HCT116 PTEN-null: growth suppression of PTEN-null HCT116, primary screen, cell-based, CellTiter-Glo. actives 1.2% (n = 140,000). AID 827, 2007. HCT116 PTEN-null viability, 60 h; hits give low values. viability, % at 10 µM;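 active = viability at or below a set limit, 4 SD under the median of all tested compounds, cut at about 3.7% in these data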;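 note: PTEN knockout HCT116 line with beta catenin targeted HCT116 as companion control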
TNAP act hiacc: TNAP activators at high phosphate acceptor level, primary screen, biochemical, luminescence, uHTS; purified TNAP, CDP-star luminescence, 1 M DEA, 30 min; hits give high values; 0 = EDTA background, 1 = DMSO-only activity; activation factor at 20 µM; 200,000 tested, under 10 active;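 active = activation factor at least 2 at 20 µM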
Target sequence (P05186 whole entry, looked up): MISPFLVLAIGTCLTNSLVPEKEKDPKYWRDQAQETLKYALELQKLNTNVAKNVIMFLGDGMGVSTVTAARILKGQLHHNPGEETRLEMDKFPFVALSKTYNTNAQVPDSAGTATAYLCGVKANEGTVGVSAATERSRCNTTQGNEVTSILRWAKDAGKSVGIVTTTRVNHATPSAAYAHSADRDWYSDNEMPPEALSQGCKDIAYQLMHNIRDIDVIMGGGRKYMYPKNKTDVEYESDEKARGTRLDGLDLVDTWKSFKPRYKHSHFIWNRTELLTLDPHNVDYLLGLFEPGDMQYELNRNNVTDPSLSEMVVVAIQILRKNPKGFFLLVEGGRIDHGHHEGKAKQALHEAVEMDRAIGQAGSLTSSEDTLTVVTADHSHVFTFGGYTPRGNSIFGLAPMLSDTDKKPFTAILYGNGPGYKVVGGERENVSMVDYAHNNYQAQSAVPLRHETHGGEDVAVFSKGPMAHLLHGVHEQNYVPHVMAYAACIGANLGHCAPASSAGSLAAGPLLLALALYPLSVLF
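system = human TNAP | amount = enzyme diluted 1/800 final | reagent = 100 µM CDP-star substrate | signal = luminescent substrate turnover signal | dosing = one dose, 20 µM | benchmarks = EDTA negative control, DMSO positive control | measure = activation factor | timing = 30 min reaction, room temperature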
Lmaj promast: Leishmania major promastigote growth inhibition, primary screen; Leishmania major promastigotes, resazurin fluorescence viability; inhibition, % at 10 µM; actives 9% (n = 200,000); in the data active = inhibition above about 50%;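 note: promastigotes grown with compound for 44 hours at 28 °C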
TNAP inh no acc: human TNAP enzyme inhibitors, primary screen, biochemical, luminescent, no phosphate acceptor, uHTS; Alkaline phosphatase, tissue-nonspecific isozyme (Homo sapiens), P05186; purified TNAP, CDP-star luminescence, 30 min; inhibition, % at 20 µM; actives 0.26% (n = 200,000);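 active = tissue-nonspecific alkaline phosphatase inhibition above about 50% at 20 µM in the single-dose screen, limit read from the data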;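 note: 0% = DMSO negative control and 100% = EDTA positive control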
TNAP inh hiacc: human TNAP enzyme inhibitors, primary screen, biochemical, luminescent, high phosphate acceptor level, uHTS | inhibition, % at 20 µM | Alkaline phosphatase, tissue-nonspecific isozyme (Homo sapiens), P05186 | purified TNAP, CDP-star luminescence, 1 M DEA | actives 0.03% (n = 200,000);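 active = over 50% inhibition of tissue-nonspecific alkaline phosphatase at 20 µM in the single-dose screen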;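 note: plate controls were DMSO wells for no effect and EDTA-quenched wells as full inhibition for full effect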
HCT116 bCat-KO: primary screen for growth suppressors in beta-catenin knockout HCT116 cells (colon tumor, human); HCT116 beta-catenin knockout viability, CellTiter-Glo, 60 h; hits give low values; viability, % at 10 µM; actives 1.5% (n = 140,000);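 active = viability at or under a set limit, the compound median less 4 SD, cut at about 6% in these data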;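 note: 0% = Hyamine 1622 control at 20 µM and 100% = untreated cell control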
The depositor's hits bear a star; x = no result shown. Most compounds without a hit are left out; they make up all but 9.6% or so of the library.

SMILES	HCT116 PTEN-null	TNAP act hiacc	Lmaj promast	TNAP inh no acc	TNAP inh hiacc	HCT116 bCat-KO
CCC(=O)c1ccc(OC(C)C(=O)NC2(C#N)CCCCC2)cc1 (stereo unspecified)	x	1	2	-2	-5	x
COc1ccccc1-n1c(=S)[nH]c2c(sc(=S)n2-c2ccccc2C)c1=O	x	1	-7	-3	-3	x
CCCOc1ccc2c3c(c(=O)oc2c1OCCC)CCCC3	64	1.1	54*	-6	-6	74
O=C(Nc1ccc(S(=O)(=O)N2CCCC2)cc1)C1COc2ccccc2O1 (stereo unspecified)	98	1	-2	-7	-1	101
Cc1nn(-c2ccccc2)c(C)c1/C=N/NC(=O)c1cccs1	55	1	2	-15	-3	55
CC1=C(C(=O)OCc2ccccc2)C(/C=C/c2ccccc2)N2C(=O)CCSC2=N1 (stereo unspecified)	93	1	75*	-8	-4	91
O=C(NNc1ccccc1)C(CCO)C(=O)NNc1ccccc1	x	1.1	76*	-8	-5	x
Cc1ccc(C(=O)O)cc1NC(=S)NC(=O)c1ccc([N+](=O)[O-])c(C)c1	x	1	-8	-4	-1	x
CCOC(=O)C1CCN(C(=O)C23CC4CC(CC(C4)C2)C3)CC1	111	1.1	104*	-8	-5	84
CN(C)CCCOc1cccc(Oc2ccccc2)c1	80	1	99*	-6	0	70
Cc1oc(-c2ccc(Cl)cc2)nc1CN1CCCC(C(=O)NCCCN2CCOCC2)C1 (stereo unspecified)	43	1	76*	-11	-4	34
Cc1nnc(SCC(=O)Nc2sc3c(c2C(=O)c2ccccc2)CCCC3)s1	71	1	89*	26	2	78
O=[N+]([O-])c1ccc2ccn(C3OCC(O)C(O)C3O)c2c1 (stereo unspecified)	x	1.1	-4	-11	-5	x
Cc1cc(=O)[nH]c(=O)n1Cc1ccccc1	x	1	-8	-6	1	x
Cc1ccnc(NC(=O)CCCOc2cc(=O)n(C)c3ccccc23)c1	2.9*	1.1	14	-14	-6	5.4*
CN(C)c1ccnc(-n2cccc2/C=N/OCc2ccccc2)c1C#N	94	1	-4	-7	0	89
N=c1c2c(-c3ccccc3)c(-c3ccccc3)n(Cc3ccco3)c2ncn1CCCN1CCOCC1	x	1.1	100*	-16	-10	x
O=C(CCCN1CC=C(n2c(=O)[nH]c3ccccc32)CC1)c1ccc(F)cc1	87	0.9	18	63*	7	85
Cc1ccccc1NC(=S)N(Cc1ccco1)C(C)c1ccccn1 (stereo unspecified)	x	1	4	-5	2	x
COc1cc(CN2CC(=O)N(c3ccc(C)cc3)C2=S)cc(OC)c1OC	83	1	82*	-9	-2	82
CCC(=O)NC(Nc1c(C)n(C)n(-c2ccccc2)c1=O)C(Cl)(Cl)Cl (stereo unspecified)	x	1.1	3	-12	-7	x
O=C(NNC(=O)c1ccccc1O)c1ccco1	x	1	0	-44	-2	x
CC(CCc1ccccc1)NC(=O)c1ccccc1 (stereo unspecified)	91	1	8	-8	-2	100
CC1CCN(CCOCCOc2ccc(Br)cc2Cl)CC1	54	1	99*	11	-5	50
Cc1ccc(C(=O)NCCCn2ccnc2)cc1[N+](=O)[O-]	99	1	11	-3	-2	98
O=C(Cc1ccc(Br)cc1)NNC(=O)Nc1ccc(Cl)cc1	x	1	72*	-7	0	x
C=CCOc1ccccc1CN1CCC(CO)(CCOc2ccccc2)CC1	x	1	22	-3	-3	x
CC(C)(C)NC(=O)COc1ccc(-c2ccccc2)cc1	71	1	1	-13	-2	58
O=C(COc1ccccc1)N(Cc1ccco1)c1ccc(O)cc1	91	1.1	-6	-15	-6	86

Screens (PubChem)
